# Test results as given in ChEMBL document CHEMBL1811800, “The discovery of long-acting saligenin β₂ adrenergic receptor agonists incorporating hydantoin or uracil rings” (Bioorg Med Chem, 2011).
# How the values were obtained:
# [1] = target: Beta-2 adrenergic receptor (Cavia porcellus, UniProt Q8K4Z4); test: Agonist activity at adrenergic beta2 receptor in guinea pig trachea assessed as inhibition of electrically-stimulated contraction; assay type: functional
# [2] = target: Beta-1 adrenergic receptor (Homo sapiens, UniProt P08588); test: Agonist activity at human adrenergic beta1 receptor expressed in CHO cells assessed as cAMP accumulation; assay type: functional, cell-based
# Beta-1 adrenergic receptor, sequence (P08588 whole entry): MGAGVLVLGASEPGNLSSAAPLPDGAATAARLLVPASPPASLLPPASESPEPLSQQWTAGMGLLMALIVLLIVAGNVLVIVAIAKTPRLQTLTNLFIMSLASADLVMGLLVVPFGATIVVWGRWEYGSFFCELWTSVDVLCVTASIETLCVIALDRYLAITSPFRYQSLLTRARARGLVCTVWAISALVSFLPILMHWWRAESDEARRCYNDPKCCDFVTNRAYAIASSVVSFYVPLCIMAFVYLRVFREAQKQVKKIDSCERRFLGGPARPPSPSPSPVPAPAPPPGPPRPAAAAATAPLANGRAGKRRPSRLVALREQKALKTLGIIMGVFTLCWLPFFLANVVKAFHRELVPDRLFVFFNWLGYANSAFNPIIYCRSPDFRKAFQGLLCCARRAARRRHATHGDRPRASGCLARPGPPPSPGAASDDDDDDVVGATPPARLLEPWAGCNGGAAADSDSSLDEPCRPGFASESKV
# [3] = target: Beta-3 adrenergic receptor (Homo sapiens, UniProt P13945); test: Agonist activity at human adrenergic beta3 receptor expressed in CHO cells assessed as cAMP accumulation; assay type: functional, cell-based
# Beta-3 adrenergic receptor, sequence (P13945 whole entry): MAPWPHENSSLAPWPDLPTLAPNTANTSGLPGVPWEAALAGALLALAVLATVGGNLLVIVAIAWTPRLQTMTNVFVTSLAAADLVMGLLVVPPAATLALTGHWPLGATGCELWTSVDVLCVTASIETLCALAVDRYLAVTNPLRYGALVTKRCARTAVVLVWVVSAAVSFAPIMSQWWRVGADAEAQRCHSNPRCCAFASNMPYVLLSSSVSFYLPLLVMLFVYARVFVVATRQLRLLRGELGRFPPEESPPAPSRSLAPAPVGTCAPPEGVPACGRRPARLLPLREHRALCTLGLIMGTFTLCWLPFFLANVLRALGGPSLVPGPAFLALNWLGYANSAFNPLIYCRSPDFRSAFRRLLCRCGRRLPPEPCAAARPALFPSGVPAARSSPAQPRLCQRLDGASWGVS
# [4] = target: Beta-2 adrenergic receptor (Homo sapiens, UniProt P07550); test: Agonist activity at human adrenergic beta2 receptor expressed in CHO cells assessed as cAMP accumulation; assay type: functional, cell-based
# Beta-2 adrenergic receptor (Homo sapiens, UniProt P07550), sequence (P07550 whole entry): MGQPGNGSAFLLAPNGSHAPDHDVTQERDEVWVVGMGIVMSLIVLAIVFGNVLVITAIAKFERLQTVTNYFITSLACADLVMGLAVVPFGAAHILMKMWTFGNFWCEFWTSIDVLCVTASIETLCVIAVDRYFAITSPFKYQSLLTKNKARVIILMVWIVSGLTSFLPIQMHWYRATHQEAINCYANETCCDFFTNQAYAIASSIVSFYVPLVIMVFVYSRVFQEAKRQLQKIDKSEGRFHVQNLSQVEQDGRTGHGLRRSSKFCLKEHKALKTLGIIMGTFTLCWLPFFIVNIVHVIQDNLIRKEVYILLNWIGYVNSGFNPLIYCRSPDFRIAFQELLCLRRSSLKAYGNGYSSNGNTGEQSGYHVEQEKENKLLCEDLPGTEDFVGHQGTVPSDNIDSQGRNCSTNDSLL
# Cavia porcellus [5] = test: Bronchodilatory activity against histamine-induced bronchospasm in guinea pig administered via nebulizer; assay type: functional
# Procedure, shortened: (§1)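 Guinea pigs; agonist given as nebulised solution in dimethyl acetamide-saline vehicle at EC90 dose or 10-fold EC90 dose. Duration expressed as time to 50% recovery.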
# Liver microsomes [6] = test: Metabolic stability in human liver microsomes with 125 pmol/mL P450 assessed as compound turnover ratio at 5 uM after 30 mins by LC-MS method relative to verapamil; assay type: ADME, Microsome; settings: 0.5 h
# [7] = Plasma clearance in Han Wistar rat at 0.25 mg/kg, iv by LC-MS/MS; assay type: ADME, organism-based; design: dose 0.25 mg/kg, route intravenous
# Procedure, shortened: (§2)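 Male Han Wistar rats, fasted 18 h. Oral dose 2.0 mg base/kg by gavage in DMSO-PEG 200-distilled water (5:30:65); iv dose 0.25 mg base/kg via tail vein in DMSO-PEG 200-saline (10:45:45). Blood sampled 0.03 (iv only) to 8 h post dose, n = 2 animals/time-point. Plasma assayed by LC–MS/MS; parameters from noncompartmental analysis.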
# Liver microsomes [8] = test: Metabolic stability of the compound in human liver microsomes assessed as formation of N-({[3-(4-{[6-({(2R)-2-Hydroxy-2-[4-hydroxy-3-(hydroxy methyl)phenyl]ethyl}amino) hexyl]oxy}butyl)phenyl]amino} carbonyl)glycine acetate; assay type: ADME, Microsome
# Procedure, shortened: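 Incubated at 25 µM with human liver microsomes (and hepatocytes). Samples mixed with equal volume acetonitrile, centrifuged; supernatant analysed by reverse-phase gradient LC with electrospray MS detection for metabolites.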
# [9] = Plasma clearance in Beagle dog at 0.052 mg/kg, iv by LC-MS/MS; assay type: ADME, organism-based, Canis lupus familiaris; design: dose 0.052 mg/kg, route intravenous
# Procedure, shortened: (§3)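 Female beagle dogs (n = 2), fasted 18 h, crossover design. Oral 0.25 mg base/kg by gavage in DMSO-PEG 200-distilled water (5:30:65); iv 0.052 mg base/kg via cephalic vein in DMSO-PEG 200-saline (10:45:45). Jugular blood sampled 0.03 (iv only) to 8 h. Plasma assayed by LC–MS/MS; noncompartmental parameters.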
# [10] = Half life in Han Wistar rat at 0.25 mg/kg, iv by LC-MS/MS; assay type: ADME, organism-based; design: dose 0.25 mg/kg, route intravenous; settings: in vivo; procedure, shortened: as §2
# [11] = Oral bioavailability in Beagle dog at 0.25 mg/kg by LC-MS/MS; assay type: ADME, organism-based, Canis lupus familiaris; settings: in vivo; procedure, shortened: as §3
# Cavia porcellus [12] = test: Bronchodilatory activity against histamine-induced bronchospasm in guinea pig assessed as time taken for 50% recovery of bronchospasm at 10-fold EC90 administered via nebulizer; assay type: functional; procedure, shortened: as §1
# [13] = Stability of the compound in solid state at 4 degC after 18 days; assay type: physicochemical; settings: 432 h
# [14] = Volume of distribution at steady state in Han Wistar rat at 0.25 mg/kg, iv by LC-MS/MS; assay type: ADME, organism-based; design: dose 0.25 mg/kg, route intravenous; settings: in vivo, read-out: Vdss; procedure, shortened: as §2
# [15] = Volume of distribution at steady state in Beagle dog at 0.052 mg/kg, iv by LC-MS/MS; assay type: ADME, organism-based, Canis lupus familiaris; design: dose 0.052 mg/kg, route intravenous; settings: in vivo, read-out: Vdss; procedure, shortened: as §3
# [16] = Oral bioavailability in Han Wistar rat at 2.0 mg/kg by LC-MS/MS; assay type: ADME, organism-based; settings: in vivo; procedure, shortened: as §2
# [17] = Half life in Beagle dog at 0.052 mg/kg, iv by LC-MS/MS; assay type: ADME, organism-based, Canis lupus familiaris; design: dose 0.052 mg/kg, route intravenous; settings: in vivo; procedure, shortened: as §3
# [18] = Stability of the compound in methanol assessed as formation of methyl ester of N-({[3-(4-{[6-({(2R)-2-Hydroxy-2-[4-hydroxy-3-(hydroxy methyl)phenyl]ethyl}amino) hexyl]oxy}butyl)phenyl]amino} carbonyl)glycine acetate
# Cavia porcellus [19] = test: Bronchodilatory activity against histamine-induced bronchospasm in guinea pig assessed as time taken for 50% recovery of bronchospasm at EC90 administered via nebulizer; assay type: functional; procedure, shortened: as §1
# [20] = Cmax in Beagle dog at 0.25 mg/kg, po by LC-MS/MS; assay type: ADME, organism-based, Canis lupus familiaris; design: dose 0.25 mg/kg, route oral; settings: in vivo; procedure, shortened: as §3
# Beta-2 adrenergic receptor (Cavia porcellus, UniProt Q8K4Z4), sequence (Q8K4Z4 whole entry): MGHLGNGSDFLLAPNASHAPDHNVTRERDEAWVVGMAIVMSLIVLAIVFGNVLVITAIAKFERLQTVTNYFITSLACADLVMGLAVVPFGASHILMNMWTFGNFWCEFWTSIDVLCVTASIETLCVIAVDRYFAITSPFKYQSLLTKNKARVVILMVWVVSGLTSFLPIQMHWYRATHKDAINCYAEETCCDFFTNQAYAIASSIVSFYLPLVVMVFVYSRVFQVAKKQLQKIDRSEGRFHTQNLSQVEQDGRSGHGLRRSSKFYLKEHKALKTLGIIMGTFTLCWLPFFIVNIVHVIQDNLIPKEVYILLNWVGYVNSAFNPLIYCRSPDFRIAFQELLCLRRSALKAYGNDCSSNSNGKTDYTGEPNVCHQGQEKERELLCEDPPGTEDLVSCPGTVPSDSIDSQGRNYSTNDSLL
Structure (SMILES),EC50 [1],EC50 [2],EC50 [3],EC50 [4],Ratio (Liver microsomes [6]),further results
O=C(O)CNC(=O)Nc1cccc(CCCCOCCCCCCNC[C@H](O)c2ccc(O)c(CO)c2)c1 [listing 1 of 2 here],1 nM,,,,,
O=c1cc[nH]c(=O)n1-c1cccc(CCCCOCCCCCCNC[C@H](O)c2ccc(O)c(CO)c2)c1 [listing 1 of 2 here],,251 nM,398 nM,0.794 nM,,
OCc1cc(C(O)CNCCCCCCOCCCCc2ccccc2)ccc1O (stereo unspecified) [SALMETEROL],5.01 nM,,,,,EC90 (Cavia porcellus [5]): 50000 nM
CC(=O)O.CC1(C)NC(=O)N(c2cccc(CCCCOCCCCCCNC[C@H](O)c3ccc(O)c(CO)c3)c2)C1=O,,200 nM,63.1 nM,0.794 nM,0.48,
O=C1CNC(=O)N1c1ccccc1CCCCOCCCCCCNC[C@H](O)c1ccc(O)c(CO)c1,,200 nM,200 nM,2.51 nM,0.46,
O=c1cc[nH]c(=O)n1-c1cccc(CCCCOCCCCCCNC[C@H](O)c2ccc(O)c(CO)c2)c1 [listing 2 of 2 here],0.2 nM,,,,,

# Now from value to compound, other results behind:
EC50 [1],EC50 [2],EC50 [3],EC50 [4],Ratio (Liver microsomes [6]),Structure (SMILES),further results
2.51 nM,200 nM,316 nM,2.51 nM,0.4,CC(=O)O.O=C1CN(c2cccc(CCCCOCCCCCCNC[C@H](O)c3ccc(O)c(CO)c3)c2)C(=O)N1,
,50.1 nM,50.1 nM,1.26 nM,,O=c1ccn(-c2cccc(CCCCOCCCCCCNC[C@H](O)c3ccc(O)c(CO)c3)c2)c(=O)[nH]1,
,79.4 nM,31.6 nM,2 nM,0.3,CC(=O)O.O=C1CNC(=O)N1c1ccc(CCCCOCCCCCCNC[C@H](O)c2ccc(O)c(CO)c2)cc1,
,126 nM,39.8 nM,1.26 nM,1.62,CC(=O)O.O=C1CNC(=O)N1Cc1cccc(CCCCOCCCCCCNC[C@H](O)c2ccc(O)c(CO)c2)c1,
,50.1 nM,25.1 nM,0.794 nM,,O=C1NC(=O)N(Cc2cccc(CCCCOCCCCCCNC[C@H](O)c3ccc(O)c(CO)c3)c2)C1=O,
,158 nM,79.4 nM,0.251 nM,0.91,CC(=O)O.NC(=O)CN1C(=O)CN(c2cccc(CCCCOCCCCCCNC[C@H](O)c3ccc(O)c(CO)c3)c2)C1=O,
,79.4 nM,63.1 nM,0.631 nM,0.75,CC(=O)O.O=C1CN(Cc2cccc(CCCCOCCCCCCNC[C@H](O)c3ccc(O)c(CO)c3)c2)C(=O)N1,
,126 nM,100 nM,1 nM,0.55,O=C(O)CNC(=O)Nc1cccc(CCCCOCCCCCCNC[C@H](O)c2ccc(O)c(CO)c2)c1 [listing 2 of 2 here],
0.794 nM,79.4 nM,100 nM,0.631 nM,0.86,CC(=O)O.O=C1CNC(=O)N1c1cccc(CCCCOCCCCCCNC[C@H](O)c2ccc(O)c(CO)c2)c1,clearance [7]: 120 mL/min/kg; Stability (Liver microsomes [8]): Unstable; clearance [9]: 13 mL/min/kg; half-life [10]: 0.3 h; bioavailability [11]: 5%; EC90 (Cavia porcellus [5]): 25000 nM; Time (Cavia porcellus [12]): 18 h; Stability [13]: Unstable; Vd [14]: 2 L/kg; Vd [15]: 0.8 L/kg; bioavailability [16]: 2%; half-life [17]: 2 h; Stability [18]: Unstable; Time (Cavia porcellus [19]): 12 h; Cmax [20]: 12 ng/mL
